Experimental findings from PubChem BioAssay are described below.

The structures appear in SMILES notation. The source made the active and inactive calls.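 Rule for the calls, unless noted: active = viability loss from added drug above about 55%, and viability with drug at most 40%, in both replicates (limit read from the data, passing the limit was not always enough); inconclusive = both conditions met in only one replicate; inactive = neither replicate meets both conditions.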

Assay [1] is described as follows: reducers of endogenous Her2 protein level, primary screen, SKBR3 breast tumor cells, AlphaScreen, ATP viability (AID 461;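 active = Her2 level under about 52% in both replicate screens, with viability over 70% of control, limit read from the data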;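 for Her2 level: lower value means less Her2 protein in the cells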;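 for viability: percent of carrier control wells set as 100% viability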). To be noted: 18-24 h, measured here: SKBR3 viability, ATP luminescence, at 10 µM. On the technique in general: Bead proximity is the source of the signal in Alpha formats.
Assay [2] concerns the target Receptor tyrosine-protein kinase erbB-2 (Homo sapiens) (UniProt P04626). The assay is described as above. The conditions noted are these: 18-24 h, at 10 µM, stronger effect = lower value.
Assay [3] in a line: SK-BR-3 cell growth inhibitors, pilot screen, 24 h, human (AID 572;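 active = viability at or below 10% of carrier control in both of two separate runs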;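 note: compound exposure lasted between 18 and 24 h rather than exactly 24 h; 100% = carrier-treated control wells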). The conditions noted are these: SK-BR-3 viability, CellTiter-Glo luminescence, at 10 µM, stronger effect = lower value. On the technique in general: ATP-based viability assays read luminescence as a measure of living cells.
A short description of assay [4]: HUVEC growth inhibition – cell-based, human, primary screen (AID 575;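 active = viability at or below 30% in both replicate assays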;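 note: 100% = median of untreated cell wells with 0.1% DMSO on each plate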). The conditions noted are these: HUVEC proliferation, CellTiter-Glo luminescence, 72 h; at 10 µM; stronger effect = lower value. In outline: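 Test system: primary human umbilical vein endothelial cells. Quantity: 1250 cells/well. Compound: single 10 µM dose, 0.1% DMSO, from 5x medium stock. Timing: 72 h treatment at 37 °C. Detection: ATP-based CellTiter-Glo luminescent read. Benchmarks: vehicle and MePR control wells. Format: 384-well plates coated with collagen.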

Assay [5] is described as follows: growth inhibitors of H69AR lung tumor, primary screen, human, duplicate replicates (AID 580;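 active = viability at or under a set limit in both replicates, limit being median viability minus 3 SD, cut at about 48% in these data, passing the limit was not always enough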;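 note: 100% = mean luminescence of untreated wells and 0% = no signal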). The conditions noted are these: H69AR lung tumor cells viability, ATP luminescence, 72 h; at 10 µM; stronger effect = lower value.
Assay [6] can be described thus: reversal of MRP1-mediated doxorubicin resistance, pilot screen, H69AR cells, doxorubicin co-treatment (AID 601). The conditions noted are these: CellTiter-Glo, 72 h, at 10 µM; for differential viability (reversal): stronger effect = higher value.
The nature of assay [7]: 384-well plate pilot, post-Golgi transport modulator project, inhibition of yeast transport mutant growth (AID 636; in the data active = inhibition above about 31%). To be noted: absorbance 615 nm, about 18 h, stronger effect = higher value.
Assay [8] in a line: growth suppression of yeast trafficking mutant, preliminary HTS, modulators of trafficking downstream of Golgi apparatus project, 1536-format plate, OD 615 nm (AID 637; in the data active = inhibition above about 30%). To be noted: yeast transport mutant growth, absorbance 615 nm, 18 h; stronger effect = higher value.
Where [9] appears, read: H69AR cells + 2 uM doxorubicin, measured here: viability with 2 uM doxorubicin, stronger effect = lower value.
[10] abbreviates: H69AR cells, compound alone cytotoxicity.

Chain of Receptor tyrosine-protein kinase erbB-2 (Homo sapiens) (P04626 whole entry, looked up): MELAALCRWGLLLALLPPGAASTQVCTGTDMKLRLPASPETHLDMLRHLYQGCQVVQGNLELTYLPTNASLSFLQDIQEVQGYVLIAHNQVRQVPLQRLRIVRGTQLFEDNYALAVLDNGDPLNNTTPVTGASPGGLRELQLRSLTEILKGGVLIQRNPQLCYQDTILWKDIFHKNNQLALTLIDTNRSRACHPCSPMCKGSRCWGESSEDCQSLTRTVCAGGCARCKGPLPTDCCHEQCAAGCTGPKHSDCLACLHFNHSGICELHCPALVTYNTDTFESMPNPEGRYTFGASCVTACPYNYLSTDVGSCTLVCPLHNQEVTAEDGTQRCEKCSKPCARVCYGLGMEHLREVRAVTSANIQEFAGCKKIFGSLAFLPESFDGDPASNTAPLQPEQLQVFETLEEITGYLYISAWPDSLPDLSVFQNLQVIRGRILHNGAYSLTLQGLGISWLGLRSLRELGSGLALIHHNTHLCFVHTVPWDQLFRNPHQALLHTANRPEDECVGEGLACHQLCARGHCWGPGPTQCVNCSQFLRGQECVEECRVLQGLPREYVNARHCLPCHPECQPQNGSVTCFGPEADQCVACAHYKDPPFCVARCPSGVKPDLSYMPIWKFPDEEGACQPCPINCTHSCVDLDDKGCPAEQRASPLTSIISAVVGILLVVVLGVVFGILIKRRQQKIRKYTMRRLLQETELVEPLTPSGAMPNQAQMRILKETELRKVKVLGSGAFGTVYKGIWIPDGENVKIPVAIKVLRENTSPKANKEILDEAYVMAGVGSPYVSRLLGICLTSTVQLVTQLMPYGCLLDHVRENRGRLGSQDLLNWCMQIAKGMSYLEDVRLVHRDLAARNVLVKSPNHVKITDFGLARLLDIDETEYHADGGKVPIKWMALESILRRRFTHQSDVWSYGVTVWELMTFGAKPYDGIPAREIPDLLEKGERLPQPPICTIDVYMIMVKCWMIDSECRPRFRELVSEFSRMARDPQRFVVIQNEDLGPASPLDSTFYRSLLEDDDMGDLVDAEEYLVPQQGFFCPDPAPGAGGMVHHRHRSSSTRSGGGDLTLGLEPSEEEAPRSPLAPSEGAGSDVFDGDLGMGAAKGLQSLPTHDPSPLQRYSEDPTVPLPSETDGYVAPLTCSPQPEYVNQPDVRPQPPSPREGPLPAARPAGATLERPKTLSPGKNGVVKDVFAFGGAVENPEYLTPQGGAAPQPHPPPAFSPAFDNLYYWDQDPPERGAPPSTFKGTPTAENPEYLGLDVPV

Turning to `Cc1cc(C)c2[nH]c(=O)c(C(c3nnnn3Cc3ccc4c(c3)OCO4)N3CCC(C)CC3)cc2c1` (stereo not given), the viability in assay [1] is 90%; in assay [3], 90% (inactive); in assay [4], 84.4% (inactive); in assay [5] it was 86.7% (inactive); in assay [6] (setting [9]), 93.1%; in assay [6] (setting [10]), 86.7%. Besides, the Her2 level in assay [2] was 106% (inactive). Further, in assay [6] (H69AR cells + 2 uM doxorubicin), the differential viability (reversal) is -6.47% (inactive). For the same compound, the inhibition in assay [7] was -4.67% (inactive); in assay [8], -6.83% (inactive).
With `CN(C)S(=O)(=O)c1ccc(C(=O)Nc2ccccc2C(=O)O)cc1`, the viability in assay [1] is 102%; in assay [3] it was 102% (inactive); in assay [4], 102% (inactive); in assay [5] it was 94.6% (inactive); in assay [6] (setting [9]), 95.7%; in assay [6] (setting [10]), 94.6%. The Her2 level in assay [2] was 88.5% (inactive). The differential viability (reversal) in assay [6] (H69AR cells + 2 uM doxorubicin) is -1.06% (inactive). Besides, the inhibition is -3.03% (inactive) in assay [7] and -3.17% (inactive) in assay [8].
As for `CCN(CCCNC(=O)CCNC(=O)Cn1ccc2ccccc2c1=O)c1ccccc1`, the viability in assay [1] is 97.5%; in assay [3], 97.5% (inactive); in assay [4] it was 109% (inactive); in assay [5], 98.3% (inactive); in assay [6] (setting [9]), 86.5%; in assay [6] (setting [10]), 98.3%. The Her2 level in assay [2] is 87.5% (inactive). The differential viability (reversal) in assay [6] (H69AR cells + 2 uM doxorubicin) was 11.8% (inactive). Besides, the results for the inhibition in assay [7] and in assay [8] were -5.47% (inactive) and -2.86% (inactive), respectively.
`O=C(Nc1ccccn1)NC(C(F)(F)F)C(F)(F)F`: the viability in assay [1] was 98.5%; in assay [3] it was 98.5% (inactive); in assay [4] it was 100% (inactive); in assay [5], 92.9% (inactive); in assay [6] (setting [9]), 90.3%; in assay [6] (setting [10]), 92.9%. The Her2 level in assay [2] was 102% (inactive). For the same compound, the differential viability (reversal) in assay [6] (H69AR cells + 2 uM doxorubicin) is 2.58% (inactive). Besides, the inhibition was -1.07% (inactive) in assay [7] and 1.15% (inactive) in assay [8].
For the compound `CC(=O)Nc1ccc(S(=O)(=O)NCC2CCC(C(=O)NCCCN3CCCC3=O)CC2)cc1` (stereo not given), the viability in assay [1] was 107%; in assay [3], 107% (inactive); in assay [4] it was 92.4% (inactive); in assay [5], 94.3% (inactive); in assay [6] (setting [9]), 87.8%; in assay [6] (setting [10]) it was 94.3%. Also, in assay [2], the Her2 level is 91.5% (inactive). The differential viability (reversal) in assay [6] (H69AR cells + 2 uM doxorubicin) is 6.51% (inactive). Besides, the inhibition in assay [7] was -4.13% (inactive); in assay [8] it was 1.45% (inactive).
On to `CCOCCCn1c(=S)[nH]c2cc3c(cc2c1=O)OCO3`, for which the viability is 99% in assay [1]; 99% (inactive) in assay [3]; 96.3% (inactive) in assay [4]; 97.6% (inactive) in assay [5]; 93.4% in assay [6] (setting [9]); 97.6% in assay [6] (setting [10]). The Her2 level in assay [2] was 102% (inactive). In addition, the differential viability (reversal) in assay [6] (H69AR cells + 2 uM doxorubicin) is 4.13% (inactive). The inhibition in assay [7] is -3.38% (inactive); in assay [8], -2.79% (inactive).
As to `CCOC(=O)c1cc2sccc2n1Cc1ccccc1`, the viability was 100% in assay [1]; 100% (inactive) in assay [3]; 97.9% (inactive) in assay [4]; 96% (inactive) in assay [5]; 80.7% in assay [6] (setting [9]); 96% in assay [6] (setting [10]). In assay [2], the Her2 level was 116% (inactive). Also, the differential viability (reversal) in assay [6] (H69AR cells + 2 uM doxorubicin) is 15.4% (inactive). Also, the values for the inhibition in assay [7] and in assay [8] were -2.8% (inactive) and 1.8% (inactive), respectively.
Regarding `Cc1ccc(N2C(=O)c3ccccc3C2Nc2cccnc2)nc1` (stereo not given), the viability was 94% in assay [1]; 94% (inactive) in assay [3]; 85.4% (inactive) in assay [4]; 83.3% (inactive) in assay [5]; 94.1% in assay [6] (setting [9]); 83.3% in assay [6] (setting [10]). The Her2 level in assay [2] is 99.5% (inactive). Besides, the differential viability (reversal) in assay [6] (H69AR cells + 2 uM doxorubicin) is -10.8% (inactive). Besides, the inhibition is -2.18% (inactive) in assay [7] and -1.33% (inactive) in assay [8].
`C=CCn1c(SCC2=C(C(=O)OCC)C(C)NC(=O)N2)nnc1C1CCCCC1` (stereo not given): the viability was 100% in assay [1]; 100% (inactive) in assay [3]; 83.6% (inactive) in assay [4]; 91.5% (inactive) in assay [5]; 96.2% in assay [6] (setting [9]); 91.5% in assay [6] (setting [10]). For the same compound, the Her2 level in assay [2] is 105% (inactive). Moreover, the differential viability (reversal) in assay [6] (H69AR cells + 2 uM doxorubicin) was -4.74% (inactive). Moreover, the inhibition in assay [7] was -5.06% (inactive); in assay [8] it was -0.98% (inactive).
For `CCOP(=O)(c1ccc(N(C)C)cc1)C(O)c1cc(OC)c(OC)c(OC)c1` (stereo not given), the viability in assay [1] is 76.5%; in assay [3], 76.5% (inactive); in assay [4], 80.6% (inactive); in assay [5], 87.4% (inactive); in assay [6] (setting [9]), 87.4%; in assay [6] (setting [10]) it was 87.4%. Besides, the Her2 level in assay [2] is 80% (inactive). Further, in assay [6] (H69AR cells + 2 uM doxorubicin), the differential viability (reversal) was -0.05% (inactive). In addition, the results for the inhibition in assay [7] and in assay [8] were -3.68% (inactive) and -2.38% (inactive), respectively.
Take `COc1ccccc1NC(=O)CSc1nnc(CC(=O)Nc2ccccc2)n1C`: the viability was 96% in assay [1]; 96% (inactive) in assay [3]; 113% (inactive) in assay [4]; 91% (inactive) in assay [5]; 93.1% in assay [6] (setting [9]); 91% in assay [6] (setting [10]). Besides, in assay [2], the Her2 level is 80.5% (inactive). In addition, the differential viability (reversal) in assay [6] (H69AR cells + 2 uM doxorubicin) is -2.08% (inactive). The inhibition is -2.99% (inactive) in assay [7] and -2% (inactive) in assay [8].
`CC(=O)Nc1c(-c2ccc(F)cc2)nc2ccccn12`: the viability was 94.5% in assay [1]; 94.5% (inactive) in assay [3]; 114% (inactive) in assay [4]; 87.7% (inactive) in assay [5]; 107% in assay [6] (setting [9]); 87.7% in assay [6] (setting [10]). Further, in assay [2], the Her2 level was 107% (inactive). Moreover, the differential viability (reversal) in assay [6] (H69AR cells + 2 uM doxorubicin) was -19.5% (inactive). Also, the inhibition is -4.67% (inactive) in assay [7] and 1% (inactive) in assay [8].
As to `CCCCOc1ccc(-c2nnn(CC(=O)Nc3ncc(CC(=O)OCC)s3)n2)cc1`, the viability in assay [1] was 122%; in assay [3] it was 122% (inactive); in assay [4], 74.5% (inactive); in assay [5] it was 84% (inactive); in assay [6] (setting [9]), 88.4%; in assay [6] (setting [10]), 84%. Besides, in assay [2], the Her2 level is 100% (inactive). Moreover, the differential viability (reversal) in assay [6] (H69AR cells + 2 uM doxorubicin) is -4.45% (inactive). Besides, the inhibition in assay [7] was -7.11% (inactive); in assay [8] it was -1.59% (inactive).
In the case of `CN1C(=S)SC(C)(NO)C1(C)C` (stereo not given), the viability in assay [1] was 90%; in assay [3] it was 90% (inactive); in assay [4] it was 97% (inactive); in assay [5], 104% (inactive); in assay [6] (setting [9]) it was 98.4%; in assay [6] (setting [10]) it was 104%. Further, the Her2 level in assay [2] was 95.5% (inactive). Besides, the differential viability (reversal) in assay [6] (H69AR cells + 2 uM doxorubicin) was 5.95% (inactive). The inhibition was -0.27% (inactive) in assay [7] and -9.52% (inactive) in assay [8].
For the compound `O=C(Cc1ccccc1)N1CCCC(c2nc(-c3cccs3)no2)C1` (stereo not given), the viability is 91.5% in assay [1]; 91.5% (inactive) in assay [3]; 95.5% (inactive) in assay [4]; 102% (inactive) in assay [5]; 85.7% in assay [6] (setting [9]); 102% in assay [6] (setting [10]). Besides, in assay [2], the Her2 level was 111% (inactive). In assay [6] (H69AR cells + 2 uM doxorubicin), the differential viability (reversal) is 16.8% (inactive). For the same compound, the inhibition in assay [7] is -5.27% (inactive); in assay [8], -3.61% (inactive).
Regarding `CCOc1cc(-c2nc(-c3ccccc3OC)no2)cc(OCC)c1OCC`, the viability in assay [1] is 90%; in assay [3], 90% (inactive); in assay [4], 97.4% (inactive); in assay [5], 92.5% (inactive); in assay [6] (setting [9]), 95.1%; in assay [6] (setting [10]) it was 92.5%. Further, the Her2 level in assay [2] was 96.5% (inactive). Further, the differential viability (reversal) in assay [6] (H69AR cells + 2 uM doxorubicin) was -2.62% (inactive). Moreover, the inhibition is -2.13% (inactive) in assay [7] and 22% (inactive) in assay [8].

One may read the viability as a read-out of living cells in per cent, often relative to untreated cells. As a reminder, the inhibition is the change of the read-out against control, counted positive when it falls.
